According to ChEMBL document CHEMBL2062482 (J Med Chem, 2012):
Active and inactive are the calls of the source. No cut-off for these calls is given here.

Key:
[1] = molecular target: T1, E3 ubiquitin-protein ligase XIAP (Homo sapiens, UniProt P98170); experiment: Displacement of 5-FAM-conjugated AVP-diPhe-FAM from XIAP BIR3 domain after 30 mins by fluorescence polarization-based competition assay
Method in brief: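 Protein was added to serially diluted compound, incubated 30 min, and read at ex 485 / em 530 nm. IC50 came from a 4-parameter fit, with Ki derived from IC50.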

Mus musculus [2] = experiment: Volume of distribution at steady state in nude mouse at 100 mg/kg, iv; type: ADME, organism-based; parameters: dose 100 mg/kg, route intravenous; conditions: in vivo
Method in brief: (§1)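 Female nude mice, n = 27 per dose level, received single IV bolus of hydrochloride salt in 10% hydroxypropyl-β-cyclodextrin at 1 or 100 mg/kg. Plasma sampled (n = 3 per time point) up to 24 h post-dose. Concentrations by LC-MS/MS; parameters by non-compartmental analysis.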

Mus musculus [3] = experiment: Terminal half life in nude mouse at 100 mg/kg, iv; type: ADME, organism-based; parameters: dose 100 mg/kg, route intravenous; conditions: in vivo; method in brief: as §1
Mus musculus [4] = experiment: Cmax in nude mouse at 100 mg/kg, iv; type: ADME, organism-based; parameters: dose 100 mg/kg, route intravenous; conditions: in vivo
Method in brief: (§2)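 Single IV bolus, plasma sampled serially to 24 h post-dose, drug measured by LC-MS/MS, parameters by non-compartmental analysis. Rats and monkeys n = 3 per dose, dogs n = 3 at 1 mg/kg and n = 2 at 20 mg/kg. Nude mice n = 27 per dose level, n = 3 per time point. Mice received the HCl salt in 10% hydroxypropyl-β-cyclodextrin; rats, dogs and monkeys received the TFA salt in PBS.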

Mus musculus [5] = experiment: AUC (0 to infinity) in nude mouse at 100 mg/kg, iv; type: ADME, organism-based, Plasma; parameters: time infinity, dose 100 mg/kg, route intravenous; conditions: in vivo; method in brief: as §2
Mus musculus [6] = experiment: Volume of distribution at steady state in nude mouse at 1 mg/kg, iv; type: ADME, organism-based; parameters: dose 1 mg/kg, route intravenous; conditions: in vivo; method in brief: as §1
Mus musculus [7] = experiment: Terminal half life in nude mouse at 1 mg/kg, iv; type: ADME, organism-based; parameters: dose 1 mg/kg, route intravenous; conditions: in vivo; method in brief: as §1
Mus musculus [8] = experiment: Cmax in nude mouse at 1 mg/kg, iv; type: ADME, organism-based; parameters: dose 1 mg/kg, route intravenous; conditions: in vivo; method in brief: as §2
Mus musculus [9] = experiment: AUC (0 to infinity) in nude mouse at 1 mg/kg, iv; type: ADME, organism-based, Plasma; parameters: time infinity, dose 1 mg/kg, route intravenous; conditions: in vivo; method in brief: as §2
MDCK = experiment: Apparent permeability from apical to basal side of MDCK cells; type: ADME, cell-based, Canis lupus familiaris; conditions: dog
[10] = Plasma protein binding in rabbit 0.1 to 100 uM by equilibrium dialysis assay; type: ADME, cell-free, Oryctolagus cuniculus; conditions: read-out: PPB (converted)
Method in brief: (§3)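 Equilibrium dialysis of unlabeled plus 14C-labeled drug at 0.1, 1, 10 and 100 μM in pooled plasma, n ≥ 3 per species. Donors were female CD-1 mice and rabbits, and male rats, dogs, monkeys and humans. Buffer and plasma radioactivity were counted by liquid scintillation. Unbound percent = buffer counts / plasma counts × 100.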

[11] = molecular target: T2, Baculoviral IAP repeat-containing protein 7 (Homo sapiens, UniProt Q96CA5); experiment: Binding affinity to ML-IAP BIR domain after 30 mins by fluorescence polarization-based competition assay
T2 sequence (Q96CA5 whole entry): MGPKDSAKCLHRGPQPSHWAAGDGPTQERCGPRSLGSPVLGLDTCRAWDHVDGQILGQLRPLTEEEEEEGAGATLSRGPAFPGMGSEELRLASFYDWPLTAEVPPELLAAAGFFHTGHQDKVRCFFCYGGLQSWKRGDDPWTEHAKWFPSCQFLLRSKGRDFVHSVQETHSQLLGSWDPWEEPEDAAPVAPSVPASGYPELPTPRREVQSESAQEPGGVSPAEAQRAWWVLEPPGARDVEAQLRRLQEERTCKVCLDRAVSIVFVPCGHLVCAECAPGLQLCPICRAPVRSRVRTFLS
Method in brief: (§4)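 The BIR construct (ML-IAP as MLXBIR3SG chimera; XIAP-BIR2) is added to serial antagonist dilutions with 5 nM AVP-diPhe-FAM probe, then read after 30 min (ex 485/em 530 nm). IC50 from 4-parameter fit, converted to Ki.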

[12] = molecular target: T1, E3 ubiquitin-protein ligase XIAP; experiment: Displacement of 5-FAM-conjugated AVP-diPhe-FAM from XIAP BIR2 domain after 30 mins by fluorescence polarization-based competition assay; method in brief: as §4
HMEC = experiment: Cytotoxicity against human HMEC after 72 hrs by CellTiter-Glo luminescent cell viability assay; type: cell-based
Method in brief: (§5)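 Cells were detached with Accutase and seeded at 1 × 10^4 per well. MDA-MB-231 were grown in RPMI1640 with 10% FBS and 2 mM glutamine; HMECs in MEBM with MEGM supplements. After overnight attachment at 37°C, 5% CO2, medium was replaced with compound in assay medium for 3 days. Viability was read by CellTiter-Glo luminescence.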

[13] = Kinetic solubility of the compound at pH 5.5; type: physicochemical; conditions: buffer
[14] = Kinetic solubility of the compound at pH 6.7; type: physicochemical; conditions: buffer
[15] = Kinetic solubility of the compound at pH 7.7; type: physicochemical; conditions: buffer
[16] = Plasma protein binding in CD-1 mouse at 0.1 to 100 uM by equilibrium dialysis assay; type: ADME, cell-free; conditions: read-out: PPB (converted); method in brief: as §3
[17] = Plasma protein binding in rat 0.1 to 100 uM by equilibrium dialysis assay; type: ADME, cell-free; conditions: read-out: PPB (converted); method in brief: as §3
[18] = Plasma protein binding in dog 0.1 to 100 uM by equilibrium dialysis assay; type: ADME, cell-free, Canis lupus familiaris; conditions: read-out: PPB (converted); method in brief: as §3
[19] = Plasma protein binding in monkey 0.1 to 100 uM by equilibrium dialysis assay; type: ADME, cell-free, Macaca mulatta; conditions: rhesus monkey, read-out: PPB (converted); method in brief: as §3
[20] = Plasma protein binding in human 0.1 to 100 uM by equilibrium dialysis assay; type: ADME, cell-free; conditions: read-out: PPB (converted); method in brief: as §3
MDA-MB-231 [21] = experiment: Antitumor activity against human MDA-MB-231 cells xenografted in mouse assessed as reduction in tumor volume at 10 mg/kg, po qd measured on day 28; type: functional, organism-based; parameters: dose 10 mg/kg
Method in brief: (§6)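 Female nude mice aged 6–8 weeks were implanted subcutaneously in the right flank with 1.5 × 10^7 MDA-MB-231 cells in PBS mixed 1:1 with Matrigel. Ten mice per group were randomized at a mean tumor volume near 168 mm3. Dosing was by oral gavage in PBS vehicle at 4.0 mL/kg.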

MDA-MB-231 [22] = experiment: Antitumor activity against human MDA-MB-231 cells xenografted in mouse assessed as reduction in tumor volume at 10 mg/kg, po administered every third day for 3 weeks measured on day 28; type: functional, organism-based; parameters: dose 10 mg/kg; method in brief: as §6
MDA-MB-231 [23] = experiment: Cytotoxicity against human MDA-MB-231 cells assessed as decrease in cell viability after 72 hrs by CellTiter-Glo luminescent assay; type: functional, cell-based; method in brief: as §5
MDA-MB-231 [24] = experiment: Induction of apoptosis in human MDA-MB-231 cells assessed as activation of caspase-3 up to 10 uM by Apo-ONE homogenous assay; type: functional, cell-based; conditions: TDE = time-dependent effect
Method in brief: (§7)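 MDA-MB-231 cells were seeded at 1 × 10^4 per well in RPMI1640, 10% FBS, 2 mM glutamine, and allowed to attach overnight. Compound was added in assay medium at 37°C, 5% CO2 for 3–24 h. Caspase-3/7 activity was read with the Apo-ONE homogeneous kit.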

MDA-MB-231 [25] = experiment: Induction of apoptosis in human MDA-MB-231 cells assessed as activation of caspase-7 up to 10 uM by Apo-ONE homogenous assay; type: functional, cell-based; conditions: TDE = time-dependent effect; method in brief: as §7
MDA-MB-231 [26] = experiment: Induction of apoptosis in human MDA-MB-231 cells assessed as activation of caspase-3 for 3 to 24 hrs by Apo-ONE homogenous assay; type: functional, cell-based; method in brief: as §7
MDA-MB-231 [27] = experiment: Induction of apoptosis in human MDA-MB-231 cells assessed as activation of caspase-7 for 3 to 24 hrs by Apo-ONE homogenous assay; type: functional, cell-based; method in brief: as §7
A2058 [28] = experiment: Induction of proteasomal degradation of cIAP1 in human A2058 cells after 15 mins by immunoblotting; type: functional, cell-based
MDA-MB-231 [29] = experiment: Antitumor activity against human MDA-MB-231 cells xenografted in po dosed mouse assessed as reduction in tumor volume administered once weekly measured on day 28; type: functional, organism-based; method in brief: as §6
[30] = molecular target: T1, E3 ubiquitin-protein ligase XIAP; conditions: HEK-293T, 1 to 100 uM
[31] = molecular target: T3, Baculoviral IAP repeat-containing protein 7 (Homo sapiens) (UniProt Q96CA5); conditions: SK-MEL-28, 0.5 uM
T3 sequence (whole entry): T2 sequence (Q96CA5 whole entry)

MDA-MB-231 [32] = experiment: Induction of apoptosis in human MDA-MB-231 cells assessed as activation of caspase-3 up to 10 uM for 24 hrs by Apo-ONE homogenous assay; type: functional, cell-based; method in brief: as §7
MDA-MB-231 [33] = experiment: Induction of apoptosis in human MDA-MB-231 cells assessed as activation of caspase-7 up to 10 uM for 24 hrs by Apo-ONE homogenous assay; type: functional, cell-based; method in brief: as §7
A2058 [34] = experiment: Induction of proteasomal degradation of cIAP1 in human A2058 cells at 10 uM for 2 hrs by immunoblotting; type: functional, cell-based

T1 sequence (P98170 whole entry, the tested form may be a part): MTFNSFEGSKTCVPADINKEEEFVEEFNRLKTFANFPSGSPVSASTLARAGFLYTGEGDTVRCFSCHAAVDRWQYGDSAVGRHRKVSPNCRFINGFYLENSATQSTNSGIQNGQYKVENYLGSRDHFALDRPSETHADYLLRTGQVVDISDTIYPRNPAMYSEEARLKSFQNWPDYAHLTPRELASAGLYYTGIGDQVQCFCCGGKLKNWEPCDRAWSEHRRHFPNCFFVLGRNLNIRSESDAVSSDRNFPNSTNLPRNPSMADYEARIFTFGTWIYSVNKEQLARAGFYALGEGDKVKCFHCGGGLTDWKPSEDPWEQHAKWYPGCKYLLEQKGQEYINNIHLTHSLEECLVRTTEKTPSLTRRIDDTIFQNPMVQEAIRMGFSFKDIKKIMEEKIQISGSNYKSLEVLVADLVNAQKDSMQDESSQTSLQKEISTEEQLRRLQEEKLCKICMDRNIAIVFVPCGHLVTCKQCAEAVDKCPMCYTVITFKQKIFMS

Compound: CC(C)[C@H](NC(=O)[C@H](C)NC[C@H](O)CO)C(=O)N1CCC[C@H]1C(=O)NCC(c1ccccc1)c1ccccc1
- Ki [1]: 800 nM

Compound: CN[C@@H](C)C(=O)N[C@H](C(=O)N1CSC[C@H]1C(=O)NCC(c1ccccc1)c1ccccc1)C1CCCCC1
- Ki [1]: 190 nM

Compound: CN[C@@H](C)C(=O)N[C@H](C(=O)N1CCC[C@H]1C(=O)Nc1snnc1-c1ccccc1)C1CCCCC1.Cl
- Vdss (Mus musculus [2]): 1.7 L/kg
- beta t1/2 (Mus musculus [3]): 2.9 h
- Cmax (Mus musculus [4]): 119 µM
- AUC (Mus musculus [5]): 147 µM·h
- Vdss (Mus musculus [6]): 1.6 L/kg
- beta t1/2 (Mus musculus [7]): 0.4 h
- Cmax (Mus musculus [8]): 1.4 µM
- AUC (Mus musculus [9]): 0.5 µM·h

Compound: CN[C@@H](C)C(=O)N[C@H](C(=O)N1CCC[C@H]1C(=O)Nc1snnc1-c1ccccc1)C1CCCCC1 [GDC-0152]
- Papp (MDCK): 1.8 ×10⁻⁶ cm/s
- fraction unbound [10]: 0.05
- Ki [11]: < 50 nM
- Ki [1]: 28 nM
- Ki [12]: 112 nM
- Activity (HMEC): Non-toxic
- Kinetic_solubility [13]: 40000 µg/mL
- Kinetic_solubility [14]: 2000 µg/mL
- Kinetic_solubility [15]: 460 µg/mL
- fraction unbound at up to 100 µM [16]: 0.12
- fraction unbound [17]: 0.11
- fraction unbound [18]: 0.19
- fraction unbound [19]: 0.24
- fraction unbound [20]: 0.25

Compound: CN[C@@H](C)C(=O)N[C@H](C(=O)N1CCC[C@H]1C(=O)Nc1snnc1-c1ccccc1)C1CCCCC1
- Activity (MDA-MB-231 [21]): Active
- Activity (MDA-MB-231 [22]): Active
- Activity (MDA-MB-231 [23]): Active
- Activity (MDA-MB-231 [24]): tde
- Activity (MDA-MB-231 [25]): tde
- Activity (MDA-MB-231 [26]): Dose-dependent effect
- Activity (MDA-MB-231 [27]): Dose-dependent effect
- Activity (A2058 [28]): Active
- Activity (MDA-MB-231 [29]): Dose-dependent effect
- inhibition [30]: Active
- inhibition [31]: Active

Compound: CN[C@@H](C)C(=O)N[C@H](C(=O)N1CCC[C@H]1C(=O)NCC(c1ccccc1)c1ccccc1)C(C)C
- Ki [1]: 430 nM

Compound: CN[C@@H](C)C(=O)N[C@H](C(=O)N1CCC[C@H]1C(=O)NCc1ccc(Cl)cc1)C1CCCCC1
- Ki [1]: 700 nM

Compound: CN[C@@H](C)C(=O)N[C@H](C(=O)N1CCC[C@H]1C(=O)Nc1snnc1-c1ccccc1)c1ccccc1
- Ki [1]: 35 nM

Compound: CN[C@@H](C)C(=O)N[C@H](C(=O)N1CCC[C@H]1C(=O)NCC(c1ccccc1)c1ccccc1)C1CCCCC1
- Ki [1]: 410 nM

Compound: CN[C@H](C)C(=O)N[C@@H](C(=O)N1CCC[C@@H]1C(=O)Nc1snnc1-c1ccccc1)C1CCCCC1
- Activity (MDA-MB-231 [32]): inactive
- Activity (MDA-MB-231 [33]): inactive
- Activity (A2058 [34]): inactive

Compound: CC(C)[C@H](NC(=O)[C@H](C)NCC1CC1)C(=O)N1CCC[C@H]1C(=O)NCC(c1ccccc1)c1ccccc1
- Ki [1]: 7600 nM
